Drawing on ChEMBL document CHEMBL1255509, “Structure-activity relationship of boronic acid derivatives of tyropeptin: proteasome inhibitors” (Bioorg Med Chem Lett, 2010), this text covers IC50 for eight compounds.

The structures appear in SMILES notation. A value given as a limit tells only on which side of the number the result lay.

Test [1] can be described thus: Cytotoxicity against human RPMI8226 cells. In kind it is cell-based. The following applies: RPMI-8226.
Test [2] is described as follows: Inhibition of caspase like activity of partially purified human proteasome. In kind it is subcellular. The gist of the method:
(§1)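 Purified 20S proteasome isolated from human erythrocytes served as the enzyme source. Inhibition is reported as IC50.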

Test [3] is described as follows: Inhibition of chymotrypsin like activity of partially purified human proteasome. The class given is subcellular. Put shortly: as §1
The nature of test [4]: Inhibition of trypsin like activity of partially purified human proteasome. In kind it is subcellular. The gist of the method:
as §1

On to `COc1ccc(C[C@H](NC(=O)[C@@H](NC(=O)[C@H](Cc2ccc(OC)cc2)NC(=O)c2ccc(OC)cn2)C(C)C)B(O)O)cc1`, for which the IC50 is 13 nM in test [1], 21000 nM in test [2], 94 nM in test [3] and 14000 nM in test [4].
The corresponding values for `COc1ccc(C[C@H](NC(=O)[C@@H](NC(=O)[C@H](Cc2ccc(OC)cc2)NC(=O)c2cccc(OC)n2)C(C)C)B(O)O)cc1` are 51 nM, 35000 nM, 59 nM and 21000 nM.
Take `COc1ccc(C[C@H](NC(=O)[C@@H](NC(=O)[C@H](Cc2ccc(OC)cc2)NC(=O)c2cc([N+](=O)[O-])ccn2)C(C)C)B(O)O)cc1`: the half-inhibitory concentration (IC50) in test [1] is 48 nM; in test [2] it was 34000 nM; in test [3], 190 nM; in test [4] it was 19000 nM.
For `COc1ccc(C[C@H](NC(=O)[C@@H](NC(=O)[C@H](Cc2ccc(OC)cc2)NC(=O)c2cc(N(C)C)ccn2)C(C)C)B(O)O)cc1`, the half-inhibitory concentration (IC50) amounted to 44 nM in test [1], 21000 nM in test [2], 110 nM in test [3] and 15000 nM in test [4].
The corresponding values for `COc1ccc(C[C@H](NC(=O)CNC(=O)[C@H](Cc2ccc(OC)cc2)NC(=O)c2ccccn2)B(O)O)cc1` are 24 nM, 34000 nM, 260 nM and above 40000 nM.
As for `COc1ccc(C[C@H](NC(=O)[C@H](C)NC(=O)[C@H](Cc2ccc(OC)cc2)NC(=O)c2ccccn2)B(O)O)cc1`, the half-maximal inhibitory concentration (IC50) in test [1] is 57 nM; in test [2], above 40000 nM; in test [3] it was 110 nM; in test [4] it was above 40000 nM.
In the case of `COc1ccc(C[C@H](NC(=O)[C@@H](NC(=O)[C@H](Cc2ccc(OC)cc2)NC(=O)Cc2cccc3ccccc23)C(C)C)B(O)O)cc1`, the IC50 was 28 nM in test [1], 39000 nM in test [2], 19 nM in test [3] and above 40000 nM in test [4].
The corresponding values for `CC(C)C[C@H](NC(=O)[C@H](Cc1ccccc1)NC(=O)c1cnccn1)B(O)O` [BORTEZOMIB] are 8.8 nM, 750 nM, 39 nM and above 40000 nM.
